Data set [1] can be described thus: Antitumor activity against patient-derived breast cancer cells xenografted in NOD/SCID mouse assessed as tumor growth inhibition at 5 mg/kg, iv administered once daily for 20 days. The class given is functional. The note with it: Homo sapiens, Breast cancer cell line, 480 h, time 20 day, read-out: TGI. (A xenograft is tissue or cells of one species grown in another, often human tumour cells in immunodeficient mice.)

The test system of data set [2] is MDA231-LM2-4175. The experiment in a line: Inhibition of cell invasion in human MDA231-LM2-4175 cells incubated for 12 hrs by crystal violet staining based transwell assay. The class given is functional. The note with it: dose 1-3 µM. In outline:
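Cells seeded at 1.5×10^4–3×10^4 per well in the upper chamber of 8.0 µm pore Transwell inserts and treated with graded compound for 12 h. Non-invading cells removed with cotton. Invaded cells fixed in 4% paraformaldehyde, stained with crystal violet, photographed and counted. Triplicate.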

Data set [3] has as its target T1, Signal transducer and activator of transcription 3 (Homo sapiens, UniProt P40763). In words: Inhibition of STAT3 in human MDA-MB-468 cells assessed as downregulation of Mcl-1 expression at 0.3 to 3 uM after 24 hrs by western blot analysis. In kind it is cell-based. Particulars: dose 0.3-3 µM. In outline: (§1)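 TNBC cells given vehicle (0.1% DMSO) or graded compound levels for 24 h, lysed in RIPA with PMSF and phosphatase inhibitors. BCA-quantified lysate (20–50 µg) run on SDS-PAGE, transferred to PVDF, blocked in 5% BSA. Probed overnight at 4 °C for Bcl-xL, Mcl-1 and c-Myc, with β-actin. HRP secondary, ECL detection. Three independent experiments.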
On the technique in general: Immunoblotting shows a protein as a band on a membrane.

Data set [4] deals with T1, Signal transducer and activator of transcription 3. In words: Inhibition of STAT3 in human MDA-MB-231 cells assessed as downregulation of Mcl-1 expression at 0.3 to 3 uM after 24 hrs by western blot analysis. In kind it is cell-based. The note with it: dose 0.3-3 µM. Put shortly: as §1
Data set [5] has as its system MDA-MB-468. The experiment in a line: Effect on total STAT3 level in human MDA-MB-468 cells at 0.3 to 3 uM measured after 3 hrs by Western blot analysis. The class given is functional, cell-based. The note with it: dose 0.3-3 µM. Put shortly:
(§2)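 Breast cancer cells were treated with vehicle (0.1% DMSO) or compound, then lysed in RIPA with PMSF and phosphatase inhibitors. 20–50 μg protein was run on 8 or 12% SDS-PAGE, blotted to PVDF, blocked in 5% BSA, probed with primary antibodies overnight at 4 °C, then HRP secondaries, with ECL detection.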

In data set [6] the test system is MDA-MB-468. In words: Induction of apoptosis in human MDA-MB-468 cells assessed as increase in PARP cleavage at 1 uM after 48 hrs by Western blot analysis. In kind it is functional, cell-based. Put shortly:
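Cells were treated with vehicle (0.1% DMSO) or compound, then analysed by western blot of RIPA lysates (20–50 μg protein, SDS-PAGE, PVDF) for PARP and cleaved caspase-7, with β-actin as loading control. Three independent experiments.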

The target of data set [7] is T1, Signal transducer and activator of transcription 3. In words: Inhibition of Flag-tagged STAT3 dimerization (unknown origin) expressed in HEK293T cells after 24 hrs by confocal microscopic analysis. The note with it: dose 1-3 µM. In kind it is cell-based. Put shortly:
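HEK-293T cells transfected with HA-STAT3 and Flag-STAT3. After 24 h, treated with vehicle (0.1% DMSO) or compound for 24 h, with IL-6 100 ng/mL added for 30 min. Fixed in paraformaldehyde, permeabilised with Triton X-100, stained with anti-HA and anti-Flag plus Alexa 488/555 secondaries and DAPI. Confocal imaging for colocalisation.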

Data set [8] shares this target. In words: Inhibition of STAT3 dependent transcriptional activity (unknown origin) expressed in HEK293T cells at 1 to 3 uM after 24 hrs by Dual-luciferase reporter gene assay. In kind it is cell-based. Particulars: dose 1-3 µM. In outline: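 HEK-293T cells (2.5×10^4/well) co-transfected with pGL3-STAT3 (seven STAT3 binding-site copies; 50 ng), STAT3C (50 ng) and TK-Renilla (40 ng). After 24 h, treated with vehicle or compound for 24 h. Dual firefly/Renilla luciferase read on a luminometer.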
A general note: A reporter such as luciferase makes a cellular process visible.

Data set [9] is described as follows: Induction of apoptosis in human MDA231-LM2-4175 cells assessed as viable cells at 1 uM after 48 hrs by Annexin-V-FITC/propidium iodide staining based flow cytometric analysis (reference value: 94.4%). The note with it: read-out: Activity. The class given is functional.
Data set [10] can be described thus: Antitumor activity against patient-derived breast cancer cells xenografted in NOD/SCID mouse assessed as tumor growth inhibition at 15 mg/kg, ip administered once daily for 20 days. Particulars: Homo sapiens, Breast cancer cell line, 480 h, read-out: TGI.
For data set [11], the system named is MDA231-LM2-4175. In words: Effect on total STAT3 level in human MDA231-LM2-4175 cells at 0.3 to 3 uM measured after 3 hrs by Western blot analysis. In kind it is functional, cell-based. The note with it: dose 0.3-3 µM. Put shortly: as §2
The next data set relates to MDA-MB-231. In words: Induction of apoptosis in human MDA-MB-231 cells assessed as late apoptotic cells at 3 uM after 48 hrs by Annexin-V-FITC/propidium iodide staining based flow cytometric analysis (Rvb =3.05%). In kind it is functional.
The test system of data set [12] is MDA-MB-468. The experiment in a line: Inhibition of cell migration in human MDA-MB-468 cells incubated for 12 to 96 hrs by wound healing assay. The class given is functional, cell-based. The note with it: dose 0.3-3 µM, time 12-96 hrs. Put shortly: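 Cells grown to 100% confluence, then scratched with a pipette tip. Treated with 0–3 μM until vehicle-treated cells had migrated into the scratch. Images taken by microscope after about 12–96 h. Triplicate experiments.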

Data set [13] relates to MDA231-LM2-4175. The experiment in a line: Antitumor activity against iv dosed human MDA231-LM2-4175 cells xenografted in mouse assessed as tumor growth inhibition administered once daily for 20 days. In kind it is functional, organism-based. The note with it: dose 5-15 mg/kg, time 20.0 day.
Data set [14] in a line: AUC(0 to last) in Sprague-Dawley rat at 10 mg/kg, po measured up to 24 hrs by LC-MS/MS analysis. In kind it is ADME, organism-based. Also on record: route oral, dose 10 mg/kg, time <=24. The note with it: in vivo. Put shortly: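 Male SD rats given a single oral dose of 10 mg/kg in DMSO/0.5% HPMC (5/95, v/v). Blood was drawn at 0.25, 0.5, 1, 2, 4, 8 and 24 h, and plasma was analysed by LC-MS/MS on a BEH phenyl column with a formic acid water/acetonitrile mobile phase.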

Data set [15] concerns MDA-MB-468. The experiment in a line: Induction of apoptosis in human MDA-MB-468 cells assessed as viable cells at 3 uM after 48 hrs by Annexin-V-FITC/propidium iodide staining based flow cytometric analysis (reference value: 95.5%). The note with it: read-out: Activity. In kind it is functional.
A short description of data set [16]: Toxicity in NOD/SCID mouse xenografted with patient-derived breast cancer cells assessed as morphological change in kidney at 5 to 15 mg/kg, […] once daily for 20 days by HE staining based assay. In kind it is organism-based. Particulars: in vivo, iv, dose 5-15 mg/kg, time 20 day. Put shortly: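 Female NOD-SCID mice implanted subcutaneously in the flank with about 2 mm³ TNBC PDX fragments. At about 100 mm³ tumour volume, randomised n=6/group: vehicle (PBS with 15% Cremophor EL), 5 or 15 mg/kg intraperitoneally daily. Killed at day 20; heart, liver, spleen, lung and kidney collected for morphological examination.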

A short description of data set [17]: Toxicity in mouse xenografted with human MDA-MB-231-4175 cells assessed as morphological change in heart at 5 to 15 mg/kg, […] once daily for 20 days by HE staining based assay. The class given is organism-based. Particulars: in vivo, iv, 480 h, dose 5-15 mg/kg, time 20 day. In outline:
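Female NOD-SCID mice aged 4–5 weeks, given 2×10^6–3×10^6 MDA-MB-231-4175 cells subcutaneously in the flank. At about 100 mm³ tumour volume, randomised n=6/group: vehicle (PBS with 15% Cremophor EL), 5 or 15 mg/kg intraperitoneally daily. Killed at day 20; heart, liver, spleen, lung and kidney collected for morphological examination.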

The source made the active and inactive calls. No cut-off for these calls is given here.

T1 sequence (P40763 whole entry): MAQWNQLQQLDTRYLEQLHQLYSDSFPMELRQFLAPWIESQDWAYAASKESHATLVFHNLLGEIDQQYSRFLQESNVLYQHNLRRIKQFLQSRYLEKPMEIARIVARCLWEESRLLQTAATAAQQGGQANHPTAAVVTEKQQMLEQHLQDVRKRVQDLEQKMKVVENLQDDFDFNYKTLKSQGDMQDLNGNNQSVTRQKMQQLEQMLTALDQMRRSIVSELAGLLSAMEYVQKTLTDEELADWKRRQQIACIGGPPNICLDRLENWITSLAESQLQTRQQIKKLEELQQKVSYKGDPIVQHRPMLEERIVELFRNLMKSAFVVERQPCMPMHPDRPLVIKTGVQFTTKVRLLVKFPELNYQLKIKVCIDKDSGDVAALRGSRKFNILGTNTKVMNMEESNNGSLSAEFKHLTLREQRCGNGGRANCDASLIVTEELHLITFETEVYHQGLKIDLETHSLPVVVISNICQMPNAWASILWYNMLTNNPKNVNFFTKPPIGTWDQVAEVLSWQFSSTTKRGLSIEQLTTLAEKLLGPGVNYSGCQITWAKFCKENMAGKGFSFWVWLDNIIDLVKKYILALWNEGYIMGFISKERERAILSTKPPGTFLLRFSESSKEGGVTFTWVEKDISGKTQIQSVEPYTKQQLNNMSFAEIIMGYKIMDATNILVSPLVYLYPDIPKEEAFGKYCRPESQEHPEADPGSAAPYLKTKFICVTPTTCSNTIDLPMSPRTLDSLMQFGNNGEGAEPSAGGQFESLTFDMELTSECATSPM

In the case of `O=C(Cc1c(-c2ccccc2)nc2ccccn12)Nc1ccc2c(c1)S(=O)(=O)C=C2`, the inhibition in vivo at 5 mg/kg in data set [1] was found to be 32.7%. Besides, the inhibition entry (with MDA231-LM2-4175 [2]; in data set [7]; with MDA-MB-468 [12]) was “Dose-Dependent Effect” each time. For the same compound, the inhibition entry in data set [3], in data set [4] and in data set [8] was “Active” throughout. For the same compound, the outcome in the data set on MDA-MB-468 [5] and in the data set with MDA231-LM2-4175 [11] was inactive. The outcome with MDA-MB-468 [6] was Active. Further, in data set [9], the viability at 1 µM was found to be 88.7%. Besides, the inhibition in vivo at 15 mg/kg in [10] is 68.9%. The Activity with MDA-MB-231 was 11.5%; with MDA231-LM2-4175 [13] it was “Dose-Dependent Effect”; in data set [16] it was “Non-Toxic”; in [17], “Non-Toxic”. In addition, the exposure AUC(0-t) (usually exposure summed from dosing to a finite time, without extrapolation to infinity) at 24 h in [14] stood at 54.6 ng·h/mL. In addition, the viability at 3 µM with MDA-MB-468 [15] is 38.6%.
